SKKanGAS inh = SKKanGAS growth inhibition | S. pyogenes SKKanGAS, kanamycin growth, BacTiter-Glo, 6 h | inhibition, % at 7.5 µM | hit rate 1.3% among 300,000 | AID 1662;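 active = mean replicate score, as percent of positive control median, at least 50; inconclusive = mean below 50 but one replicate at or above 50; inactive = mean and every replicate below 50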;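 also: strain carries kanamycin resistance gene driven by streptokinase promoter and grows in 40 µg/ml kanamycin; loss of luminescence reflects streptokinase promoter inhibition or plain growth inhibition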
KCC2 mod = KCC2 (human) Cl- transport modulation; Q9H2X9; hit rate 2.2% among 190,000; B-score of Tl+ flux slope (higher = more flux/activation; lower = inhibition) at 10 µM; KCC2 cells, thallium flux FluoZin-2 fluorescence;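 active = thallium flux slope and its plate-corrected score both differing from the plate sample mean at a set confidence after two filtering rounds, in either direction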;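 also: slope of fluorescence scaled to starting intensity during 10 to 20 s after thallium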
Target sequence (Q9H2X9 whole entry, looked up): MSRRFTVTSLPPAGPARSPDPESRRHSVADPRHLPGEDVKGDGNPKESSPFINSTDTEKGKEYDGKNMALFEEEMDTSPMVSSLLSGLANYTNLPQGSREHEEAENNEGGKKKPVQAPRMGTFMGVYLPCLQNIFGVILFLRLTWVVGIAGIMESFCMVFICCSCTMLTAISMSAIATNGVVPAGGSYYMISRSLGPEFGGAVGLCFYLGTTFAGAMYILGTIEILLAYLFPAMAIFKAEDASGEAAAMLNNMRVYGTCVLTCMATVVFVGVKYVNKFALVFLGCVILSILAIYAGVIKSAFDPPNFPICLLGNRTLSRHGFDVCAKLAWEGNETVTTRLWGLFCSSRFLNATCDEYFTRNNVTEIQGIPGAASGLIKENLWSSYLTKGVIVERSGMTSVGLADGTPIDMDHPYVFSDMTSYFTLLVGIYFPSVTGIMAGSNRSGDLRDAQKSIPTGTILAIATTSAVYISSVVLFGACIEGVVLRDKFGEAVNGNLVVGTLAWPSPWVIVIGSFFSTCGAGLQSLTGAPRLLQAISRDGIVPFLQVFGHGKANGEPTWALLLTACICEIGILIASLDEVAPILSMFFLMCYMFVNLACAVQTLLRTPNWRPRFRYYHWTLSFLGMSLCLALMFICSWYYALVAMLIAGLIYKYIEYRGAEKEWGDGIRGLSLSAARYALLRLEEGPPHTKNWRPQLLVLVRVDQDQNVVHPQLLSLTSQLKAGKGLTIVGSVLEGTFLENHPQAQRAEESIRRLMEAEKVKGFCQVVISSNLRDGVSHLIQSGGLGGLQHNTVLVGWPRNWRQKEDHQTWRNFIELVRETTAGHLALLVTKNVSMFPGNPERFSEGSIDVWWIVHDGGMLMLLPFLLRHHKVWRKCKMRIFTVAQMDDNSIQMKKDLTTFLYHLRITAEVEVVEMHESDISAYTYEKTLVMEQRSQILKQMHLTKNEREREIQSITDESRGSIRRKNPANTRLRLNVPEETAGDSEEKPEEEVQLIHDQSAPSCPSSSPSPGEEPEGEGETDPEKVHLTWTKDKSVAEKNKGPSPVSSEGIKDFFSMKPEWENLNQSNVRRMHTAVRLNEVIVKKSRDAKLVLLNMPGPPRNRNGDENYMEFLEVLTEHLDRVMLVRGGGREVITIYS
Autophagy mod = modulators of autophagy. MEF GFP-LC3 puncta imaging; test concentration mostly 10 µM. calls only at 10 µM (by protocol). hit rate 0.98% among 190,000. AID 463193;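 active = percentage of spot-positive cells more than 3 SD above its plate mean, without a fluorescence outlier flag or 80% toxicity; inconclusive = no clear call, values can overlap the other calls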
Ins promoter up = MIN6 insulin promoter up-regulation. MIN6 insulin promoter-GFP reporter, high-content imaging; hits give high values. z-score at 5 µM. hit rate 0.3% among 190,000. AID 1625;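 active = z-score above 3 at 5 µM with at least 500 cells counted in the well; inconclusive = wells under 500 cells, flagged as cytotoxic or low count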
WT yeast gro inh = growth inhibition of WT yeast, mitochondrial fusion screen. mitochondrial fusion phenotypic screen, WT strain. inhibition, % at 10 µM. hit rate 2.1% among 190,000; in the data active = inhibition above about 58%; tested in S. cerevisiae
Rad51 HR inh = Rad51 (human) homologous recombination inhibition; Q06609; hRad51 DNA strand exchange, fluorescence dequenching; inhibition, % at 10 µM; hit rate 0.085% among 200,000;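 active = inhibition above 40% at the single screening dose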
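material = hRad51 filaments on single-stranded DNA | reagent = Donor/quencher-labelled 47-bp dsDNA substrate | compound = 10 µM final, single point | schedule = strand-exchange reaction 15 min at room temperature | measured by = fluorescein emission 520 nm, excitation 485 nm | read-out basis = % inhibition versus plate control and blank means | benchmarks = plate controls and plate blanks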
A number is an active result; 0 = inactive; ? = inconclusive; - = no result shown; + = active, no number; ! = not active in a repeat. Sampled rows, rich in hits. Any-hit rate of the full collection: about 4.2%.

SMILES	SKKanGAS inh	KCC2 mod	Autophagy mod	Ins promoter up	WT yeast gro inh	Rad51 HR inh
Cc1ccc(C(=O)NCCCNC(=O)COc2ccc(C)c(C)c2)cn1	0	-	-	-	-	-
CCOC(=O)N1CCN(C(=O)C(=O)NNC(=O)COc2ccc(Cl)cc2)CC1	0	0	0	0	0	0
CCN(CC(=O)Nc1ccc(S(=O)(=O)N2CCCCC2)cc1)Cc1ccccc1	0	-	-	-	-	-
c1ccc2c(Nc3nc4c(s3)CCCC4)cccc2c1	57	0	0	0	0	0
Cc1ccc(Sc2ccc(CN3CCCCC3)cc2[N+](=O)[O-])cc1	0	0	0	0	61	-
COC(=O)c1cc2nc(-c3ccccc3)cc(C)n2n1	0	0	0	0	0	0
COCc1cc(=O)[nH]c(Nc2nc3ccccc3o2)n1	53	0	0	0	0	0
CCN(CCn1cccn1)C(=O)c1ccc2nc(Cc3ccc(OC)cc3)oc2c1	0	-	-	-	-	-
O=C(NCC(c1cccnc1)N1CCN(c2ccc(F)cc2)CC1)c1ccco1 (stereo not drawn)	0	0	0	0	0	0
Cc1ccc(C(=O)/C=C2/NC(=O)CS2)cc1	0	0	0	-	0	0
O=C(CCNC(=O)Cn1ccc2ccccc2c1=O)NCC1CCCC1c1ccccc1 (stereo not drawn)	0	0	0	0	0	0
Oc1ccc(/C=N/Nc2ccc(Cl)nn2)c(O)c1O	0	-	-	-	-	-
CCS(=O)(=O)NCc1ccc2[nH]c3c(c2c1)CCCC3	0	0	0	0	0	0
CCOC(=O)c1c(C)[nH]c(C)c1C(=O)COC(=O)/C=C/c1cccc(C(F)(F)F)c1	0	0	0	0	58	0
Cc1[nH]c2ccccc2c1C(=O)COC(=O)c1c(-c2ccccc2Cl)noc1C	0	0	0	0	87	0
Cc1cc(C)n(-c2ccc(C(=O)OCC(=O)N(CC(C)C)C3CCS(=O)(=O)C3)cc2)n1 (stereo not drawn)	0	0	0	3.3	-	0
COc1ccc(NC(=O)c2cccn(CC=C(C)C)c2=O)cc1	0	0	0	0	0	0
Cc1ccc(-n2c(SCC(=O)N/N=C/c3c(C)nn(-c4ccccc4)c3C)nc3ccccc3c2=O)cc1	0	0	+	0	0	0
Cc1cccc(NC(=O)C(CC(C)C)NC(=O)C2CCC(C)CC2)n1 (stereo not drawn)	0	0	0	0	0	0
CC1CCN(S(=O)(=O)c2ccc(Oc3ccc([N+](=O)[O-])cc3)cc2)CC1	0	0	0	-	61	-
Cc1ccc(C(=O)OCCN2CCN(c3ncc(C(F)(F)F)cc3Cl)CC2)cc1	0	-	0	0	67	0
C=CCn1c(-c2csc3c2CCC(C)C3)n[nH]c1=S (stereo not drawn)	0	0	0	0	0	0
Cc1ccc(-c2n[nH]c(=S)n2C)cc1	0	-	0	0	0	0
COC(=O)Cn1c2ccc(OC)cc2c2nc(C)sc21	0	0	-	0	-	0
Cc1ccc(C(=O)NC(=S)NCC(=O)c2ccccc2)cc1	0	-	0	0	60.6	0
SMILES	SKKanGAS inh	KCC2 mod	Autophagy mod	Ins promoter up	WT yeast gro inh	Rad51 HR inh
CCN1CCN(Cc2ccc(NC(=O)c3ccc(C)c(NC(=O)C(=O)c4c[nH]c5ccccc45)c3)cc2C(F)(F)F)CC1	83	0	-	0	-	0
O=C(O)c1ccc(N2C(=O)/C(=C/c3ccc(-c4ccc([N+](=O)[O-])cc4)o3)C=C2c2ccccc2)cc1	103.6	0	0	0	0	0
CNS(=O)(=O)c1cc(Nc2ncnc3sccc23)ccc1C	0	-	-	-	-	-
Fc1ccc(-c2n[nH]c(=S)n2Cc2ccccc2)cc1	0	-	-	-	-	-
Cc1cc(C)n(CCNS(=O)(=O)c2ccccc2)n1	0	-	-	-	-	-
COCCNC(=S)N/N=C(\C)c1ccccc1F	0	0	0	0	0	0
COc1cc(C(=O)OCC(=O)NC(=O)C2CCCCC2)ccc1OC(F)F	0	0	0	0	0	0
Cc1c(Cl)cnc(NC(=O)COC(=O)Cc2coc3ccc4ccccc4c23)c1Cl	0	0	0	0	0	-
CCOc1ccccc1-n1c(CN2CCN(C(=O)c3ccco3)CC2)nc2ccccc2c1=O	0	0	0	0	69.9	-
Cc1oc(-c2cccs2)nc1CN1CCC(CO)(CCOc2ccccc2)CC1	0	0	0	0	0	0
O=C(COc1ccc(Br)cc1Cl)NC(=S)Nc1ccccn1	0	-	-	-	-	-
CC(=O)Cc1nsc(NC(=O)c2ccc(-c3cc(Cl)ccc3Cl)o2)n1	0	0	0	0	71.3	0
CC(C)(C)CC(C)(C)NC(=O)CSCC(=O)Nc1ccc2ccccc2c1	0	0	0	0	68	0
COc1ccc(C(=O)c2ccc(N3CCN(C4CC(=O)NC4=O)CC3)cc2)cc1F (stereo not drawn)	73	0	0	0	0	0
N=c1c2c(-c3ccccc3)c(-c3ccccc3)n(Cc3ccco3)c2ncn1CCN1CCOCC1	0	0	+	0	-	0
S=C1NCN(Cc2cccnc2)CN1c1cccc2ccccc12	0	0	-	-	-	0
Cc1nc(N)sc1N=Nc1ccc(F)cc1	81	0	0	0	0	0
CC1(C)S[C@@H]2[C@H](NC(=O)Cc3ccccc3)C(=O)N2[C@H]1C(=O)O	100!	0	0	-	0	0
Cc1ccc(OCC(=O)NNC(=S)NC(=O)C2CCCCC2)c(C)c1	90.2	-	-	-	-	-
Cc1ccc2c(c1)c(C)c(C)n2CC(O)Cn1nc(C)c(Br)c1C (stereo not drawn)	58.8	0	0	0	0	0
CS(=O)(=O)c1ccc(Sc2nc3ccccc3[nH]2)c([N+](=O)[O-])c1	0	0	0	0	0	0
Cc1ccccc1OCC(=O)Nc1nnc(COc2ccccc2)s1	0	-	-	-	-	-
Oc1ccc(Oc2ccc(Oc3ccc(O)cc3)cc2)cc1	67	-	-	-	-	-
Cc1cc(C)cc(NC(=S)Nc2ccc(Cl)c(Cl)c2)c1	70	0	0	0	0	0
Cc1cc(C)n(CCNC(=O)CC2C(=O)NCCN2CC2CCCCC2)n1 (stereo not drawn)	0	0	0	-	0	0
SMILES	SKKanGAS inh	KCC2 mod	Autophagy mod	Ins promoter up	WT yeast gro inh	Rad51 HR inh
Cc1csc(NC(=O)c2cnc3ccccc3n2)n1	0	-	-	-	-	-
N=c1n(Cc2ccccc2)c2ccccc2n1CC(O)COc1ccc(Cl)cc1Cl (stereo not drawn)	-	0	0	?	94	0
Cc1ccc2c(c1)N(CC(=O)NCCCN1CCCCC1)C(=O)CO2	0	-	-	-	-	-
O=S(=O)(c1ccccc1)c1cnc(-c2cccnc2)nc1-c1ccc(Cl)cc1Cl	0	0	0	0	67	0
CSCC[C@H](NS(=O)(=O)c1ccc(C(C)=O)cc1)c1nnc2ccccn12	0	-	-	-	-	-
O=c1cc(C(F)(F)F)[nH]c2c(C(F)(F)F)cccc12	?	0	0	0	78	0
NC(=S)N/N=C/c1c(O)ccc2ccccc12	0	0	-	0	-	0
Cc1c(C(=O)NNC(=S)NCc2ccc(Cl)cc2)oc2ccccc12	82	-	-	-	-	-
CC1(C)Cc2c(ccc3ccccc23)C(c2cc3ccccc3oc2=O)=N1	0	0	0	4.2	0	0
